In the library only some 5.1% were active in any assay of this set; here they are far more common.
STAT1 act – STAT1 signaling activators, primary screen, cell-based, HTS, luciferase reporter; actives 2.6% (n = 200,000); activation (% of control), % at 5.5 µM; NIH 3T3 STAT1-luciferase reporter, IFN-gamma, luminescence; 100% = IFN-gamma alone, no compound;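 active means activation above the screen-wide mean activation plus 3 SD, cut at about 130% in these data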;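 further: raw ratio to IFN-gamma control signal so 100% means no change and 0% no light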
STAT3 activator – IL-6 driven STAT3 reporter potentiators, primary screen, U3A cells, luciferase, luminescence, MLSCN library; IL-6 STAT3-luciferase reporter; 100% = signal with IL-6 EC80 alone; activation (% of control), % at 5.6 µM; actives 0.91% (n = 190,000); AID 871, 2007;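 active means activation above the screen-wide mean of compound activation plus 3 SD, cut at about 130% in these data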;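 further: 0% = background luminescence of wells with medium and substrate only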
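Material: STAT3-luciferase reporter U3A cells. Controls: IL-6-treated wells, 100% activation. Read-out: % activation versus median of IL-6-stimulated wells. Probe or stimulus: IL-6 stimulus at 33 ng/mL final. Timing: compound 1 h, then IL-6 6 h at 37 °C. Signal: reporter luminescence signal.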
NF-kB expr up – activators of NF-kB expression in neurons, primary screen, cell-based, HTS; human neuronal cells, NF-kB reporter expression; active compounds read high; fold change at 12.5 µM; actives 1.6% (n = 190,000); in the data active means fold change above about 3.3
STAT3 inh-1 – IL-6 driven STAT3 reporter inhibitors, primary screen, U3A cells, luciferase, luminescence, MLSCN library; IL-6 STAT3-luciferase reporter; host cell line lacks STAT1; inhibition, % at 5.5 µM; actives 0.89% (n = 190,000);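 active means inhibition above the mean inhibition across all screened compounds plus 3 SD, cut at about 44% in these data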;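 further: 0% = DMSO only wells and 100% = 100 µM nifuroxazide control wells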
STAT1 blocker – STAT1 signaling inhibitors, primary screen, cell-based, HTS, luciferase reporter. NIH 3T3 STAT1-luciferase reporter, IFN-gamma, luminescence. inhibition, % at 5.5 µM. actives 0.35% (n = 200,000);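 active means inhibition above a set limit, the mean inhibition across all tested compounds plus 3 SD, cut at about 34% in these data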;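 further: 0% = IFN-gamma with DMSO and 100% = IFN-gamma with 300 µM nifuroxazide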
APP 5'UTR act – activators of APP 5'UTR luciferase reporter, primary screen, SH-SY5Y cells | activation, % at 2 µM | SH-SY5Y APP 5'UTR luciferase reporter, luminescence; zero percent = DMSO vehicle wells | actives 1% (n = 190,000);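 active means activation above a set limit, based on mean plus 3 SD of controls, cut at about 140% in these data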
STAT3 inh-2 – STAT3 reporter inhibitors, retest of hits, confirmation, U3A cells, luciferase, luminescence; shares compounds with STAT3 inh-1; IL-6 STAT3 luciferase reporter; cell line lacks STAT1; inhibition, % at 5.7 µM; actives 45% (n = 1,200);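 active means inhibition above the hit cutoff computed for the primary STAT3 screen, cut at about 44% in these data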;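 further: 0% = IL-6 plus DMSO and 100% = IL-6 plus nifuroxazide control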
NFkB inh STAT3ct – NF-kB reporter inhibitors in human cells, confirmation, counter-screen for STAT3 inhibitor project, cell-based, HEK293T, luciferase, TNF-alpha stimulus; actives 36% (n = 1,200); TNF-alpha induced; inhibition, % at 5.7 µM; shares compounds with STAT3 inh-1;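 active means inhibition above the mean of solvent-only control wells plus 3 SD, cutoff set per campaign, cut at about 13% in these data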;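 further: 0% = TNF-alpha with DMSO and 100% = TNF-alpha with MG high control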
STAT1 inh STAT3c – STAT1 reporter inhibitors, IFN-gamma induced, confirmation, counter-screen for STAT3 inhibitor project, cell-based, NIH 3T3, luciferase luminescence; NIH 3T3 STAT1-luciferase reporter; AID 1317, 2008; actives 27% (n = 1,200); inhibition, % at 5.7 µM; shares compounds with STAT3 inh-1;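 active means inhibition above the mean plus 3 SD of solvent-only control wells, limit set per screening run, cut at about 16% in these data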;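 further: 0% = DMSO with IFN-gamma and 100% = nifuroxazide control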
Starred values were filed as active, the others as inactive; x = not tested or not shown.

SMILES	STAT1 act	STAT3 activator	NF-kB expr up	STAT3 inh-1	STAT1 blocker	APP 5'UTR act	STAT3 inh-2	NFkB inh STAT3ct	STAT1 inh STAT3c
COC(=O)[C@H](C)NC(=O)NC1CCN(Cc2ccccc2)CC1	98	92	0.95	11	2	0	x	x	x
O=C(C(Cl)Cl)N1c2ccccc2OCC1c1ccccc1 (stereo not drawn)	118	63	0.76	50*	-20	2	33	9	-2
CCN(CC)S(=O)(=O)c1ccc(N2CCN(S(=O)(=O)c3ccc4c(c3)OCCO4)CC2)nc1	82	88	0.76	14	20	-12	x	x	x
CC(=O)Nc1cccc(-c2cn3ccccc3n2)c1	117	98	1.7	9	-19	7	x	x	x
COc1cc(/C=N/Nc2ccc(C(F)(F)F)cn2)cc(OC)c1O	100	63	0.94	48*	0	-6	27	0	-3
c1ccc(-n2ncc3c(NCC4CCCO4)ncnc32)cc1 (stereo not drawn)	129*	105	2.2	2	-32	60	x	x	x
c1ccc(OCCCCn2cnc3ccccc32)cc1	88	66	0.95	44*	13	10	35	-7	-2
COc1ccc(Nc2nc(N3CCCCC3)c3ccccc3n2)cc1	82	63	0.75	47*	19	9	49*	5	27*
Cc1ccc([N+](=O)[O-])cc1-c1[nH]c(-c2ccc(O)c(O)c2)nc1-c1ccccc1	101	109	0.57	-3	-1	9	x	x	x
CCN(CC)S(=O)(=O)c1cccc(-c2nc3n(n2)Cc2ccccc2-3)c1	127	89	1.4	16	-30	-10	x	x	x
O=S(=O)(c1cccs1)N1CCN(Cc2nc3ccccc3s2)CC1	88	124	0.96	-24	13	5	x	x	x
COC(=O)/C(=C/c1c[nH]c2ccccc12)NC(C)=O	91	100	1.2	4	10	13	x	x	x
Cc1cccc(-n2cc(C(=O)O)c(=O)cc2C)c1	100	96	0.92	8	-1	-16	x	x	x
CC(=O)c1cc(C#N)c(SCC(=O)OC(C)(C)C)nc1C	111	100	0.97	4	-12	12	x	x	x
CCCCNC(=S)Nc1cccc(C(C)=O)c1	96	100	1.7	-2	4	-2	x	x	x
COc1cccc2cc(-c3nnc(-c4ccccc4)o3)c(=O)oc12	120	64	1.9	46*	-22	138*	31	3	-67
CCOc1ncccc1C(=O)OCC(=O)Nc1ccc(-c2nc3ccc(C)cc3s2)cc1	117	39	3.5*	72*	-19	164*	46*	-20	-25
O=C(NCc1ccc2c(c1)OCO2)c1cnc2ccccn2c1=O	104	107	1.1	-1	-5	8	x	x	x
O=C1c2ccccc2-c2nnc(-c3ccccc3)cc21	71	59	3.3*	52*	32	24	55*	33*	16*
Cc1ccc(C(=O)CC(=O)c2cccc(F)c2)c(O)c1	103	102	1.4	-4	-3	10	x	x	x
COc1ccc(-c2cc(C(=O)NC3=NCCS3)c3ccccc3n2)cc1OC	114	114	0.51	-18	-15	-11	x	x	x
COc1ccc(CNC(=O)CN(Cc2cccs2)C(=O)CCC(=O)Nc2ccccn2)cc1	99	99	0.97	4	2	12	x	x	x
COc1ccc(C(=O)NCC(=O)N/N=C/C=C/c2ccccc2)cc1OC	92	95	1.1	17	8	-8	x	x	x
COCC(=O)n1nc(-c2ccc(C)cc2)nc1NCc1ccc(F)cc1	118	106	1.1	-2	-23	31	x	x	x
Fc1cc(F)c2nc(Nc3nc4cc5c(cc4s3)OCO5)sc2c1	113	108	2.2	-13	-14	16	x	x	x
SMILES	STAT1 act	STAT3 activator	NF-kB expr up	STAT3 inh-1	STAT1 blocker	APP 5'UTR act	STAT3 inh-2	NFkB inh STAT3ct	STAT1 inh STAT3c
NC(=O)c1ccccc1N/C=C/C(=O)c1ccc(Cl)cc1Cl	121	49	5.9*	62*	-23	174*	22	-4	-85
Cc1ccc(S(=O)(=O)NCc2ccncc2)cc1C	70	39	0.89	74*	31	3	76*	26*	17*
COCCCNC(=O)c1c[nH]c2ccc(S(=O)(=O)N3CCC(C)CC3)cc2c1=O	96	94	0.84	17	4	9	x	x	x
O=S(=O)(CCc1nc2ccccc2o1)c1ccc(Cl)c(Cl)c1	97	95	2.1	11	3	-13	x	x	x
Cc1csc(SCC(=O)c2cc(C)n(Cc3cccs3)c2C)n1	75	35	0.73	79*	40*	120	52*	24*	-26
COc1cc(OC)cc(C(=O)Nc2nnc(NC(=S)Nc3ccccc3)s2)c1	94	50	1.2	61*	7	15	59*	-14	-14
COc1ccc(-c2nsc3c(N4CCCC4)ncnc23)cc1	124	60	0.95	53*	-26	156*	26	5	-74
CCC1CCCCN1C(=O)c1cc(COc2ccc3ncccc3c2)on1 (stereo not drawn)	75	28	0.82	85*	26	-12	83*	32*	21*
Cc1nc(CN(C)C(=O)c2cc(COc3ccc4ncccc4c3)on2)cs1	74	42	0.9	71*	27	-5	62*	19*	24*
C=CCn1c(C)cc(C(=O)COc2ccc(C)nc2[N+](=O)[O-])c1C	80	56	0.54	54*	23	16	3	5	-17
Cc1cccc(NC(=O)C(c2cccc([N+](=O)[O-])c2)N2CCCCC2)c1 (stereo not drawn)	102	106	0.95	1	-3	-3	x	x	x
O=[N+]([O-])c1ccc2nc(-c3ccc(OC(F)F)cc3)cn2c1	120	46	3.5*	66*	-21	82	36	-30	-87
CCOC(=O)c1ccc(NC(=O)CSc2nc3cccnc3n2C)cc1	92	59	0.91	54*	8	21	39	2	12

Source: PubChem
